Columns and labels:
[1] = target: Epidermal growth factor receptor (Homo sapiens, UniProt P00533); assay: Inhibition of EGFR autophosphorylation in human A431 cells; assay type: cell-based, A-431
[2] = Metabolic stability in mouse liver assessed as compound remaining at 3.7 MBq after 2 mins; assay type: ADME, tissue-based; settings: read-out: Stability
Method in brief: (§1)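 Non-tumor-bearing mice received 3.7 MBq of the ¹⁸F tracer iv. Plasma and liver were collected at 2, 30 and 60 min and snap-frozen. Samples were extracted in ice-cold MeOH (liver homogenized), centrifuged at 4 °C, then dried, filtered and run on radio-HPLC. Parent fraction = parent peak over total chromatogram radioactivity; plasma extraction efficiency 83.5%. Mean of three studies per time point.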

[3] = Metabolic stability in mouse liver assessed as compound remaining at 3.7 MBq after 30 mins; assay type: ADME, tissue-based; settings: read-out: Stability; method in brief: as §1
[4] = Metabolic stability in mouse liver assessed as compound remaining at 3.7 MBq after 60 mins; assay type: ADME, tissue-based; settings: read-out: Stability; method in brief: as §1
[5] = Metabolic stability in mouse plasma assessed as compound remaining at 3.7 MBq after 2 mins; assay type: ADME, cell-free; settings: read-out: Stability; method in brief: as §1
[6] = Metabolic stability in mouse plasma assessed as compound remaining at 3.7 MBq after 30 mins; assay type: ADME, cell-free; settings: read-out: Stability; method in brief: as §1
[7] = Metabolic stability in mouse plasma assessed as compound remaining at 3.7 MBq after 60 mins; assay type: ADME, cell-free; settings: read-out: Stability; method in brief: as §1
[8] = Biodistribution in human A431 cell xenografted nu/nu BALB/c mouse plasma at 3.7 MBq after 60 mins; assay type: ADME, organism-based, A-431; settings: in vivo, 1 h
[9] = system: Blood; assay: Biodistribution in human A431 cell xenografted nu/nu BALB/c mouse blood at 3.7 MBq after 60 mins; assay type: ADME, organism-based, A-431; settings: in vivo, 1 h
[10] = system: Heart; assay: Biodistribution in human A431 cell xenografted nu/nu BALB/c mouse heart at 3.7 MBq after 60 mins; assay type: ADME, organism-based, A-431; settings: in vivo, 1 h
[11] = Biodistribution in human A431 cell xenografted nu/nu BALB/c mouse tumor at 3.7 MBq after 60 mins; assay type: ADME, organism-based, Neoplasm, A-431; settings: in vivo, 1 h
[12] = system: Muscle tissue; assay: Biodistribution in human A431 cell xenografted nu/nu BALB/c mouse muscle at 3.7 MBq after 60 mins; assay type: ADME, organism-based, A-431; settings: in vivo, 1 h
[13] = system: Bone; assay: Biodistribution in human A431 cell xenografted nu/nu BALB/c mouse bone at 3.7 MBq after 60 mins; assay type: ADME, organism-based, Bone element, A-431; settings: in vivo, 1 h
[14] = system: Brain; assay: Biodistribution in human A431 cell xenografted nu/nu BALB/c mouse brain at 3.7 MBq after 60 mins; assay type: ADME, organism-based, A-431; settings: in vivo, 1 h
[15] = system: Lung; assay: Biodistribution in human A431 cell xenografted nu/nu BALB/c mouse lung at 3.7 MBq after 60 mins; assay type: ADME, organism-based, A-431; settings: in vivo, 1 h
[16] = Biodistribution in human A431 cell xenografted nu/nu BALB/c mouse liver at 3.7 MBq after 60 mins; assay type: ADME, organism-based, A-431; settings: in vivo, 1 h
[17] = Biodistribution in human A431 cell xenografted nu/nu BALB/c mouse gallbladder at 3.7 MBq after 60 mins; assay type: ADME, organism-based, Gall bladder, A-431; settings: in vivo, 1 h
[18] = system: Stomach; assay: Biodistribution in human A431 cell xenografted nu/nu BALB/c mouse full stomach at 3.7 MBq after 60 mins; assay type: ADME, organism-based, A-431; settings: in vivo, 1 h
[19] = system: Stomach; assay: Biodistribution in human A431 cell xenografted nu/nu BALB/c mouse empty stomach at 3.7 MBq after 60 mins; assay type: ADME, organism-based, A-431; settings: in vivo, 1 h
[20] = system: Duodenum; assay: Biodistribution in human A431 cell xenografted nu/nu BALB/c mouse full duodenum at 3.7 MBq after 60 mins; assay type: ADME, organism-based, A-431; settings: in vivo, 1 h
[21] = system: Duodenum; assay: Biodistribution in human A431 cell xenografted nu/nu BALB/c mouse empty duodenum at 3.7 MBq after 60 mins; assay type: ADME, organism-based, A-431; settings: in vivo, 1 h
[22] = system: Jejunum; assay: Biodistribution in human A431 cell xenografted nu/nu BALB/c mouse full jejunum at 3.7 MBq after 60 mins; assay type: ADME, organism-based, A-431; settings: in vivo, 1 h
[23] = system: Jejunum; assay: Biodistribution in human A431 cell xenografted nu/nu BALB/c mouse empty jejunum at 3.7 MBq after 60 mins; assay type: ADME, organism-based, A-431; settings: in vivo, 1 h
[24] = Biodistribution in human A431 cell xenografted nu/nu BALB/c mouse full caecum at 3.7 MBq after 60 mins; assay type: ADME, organism-based, A-431; settings: in vivo, 1 h
[25] = Biodistribution in human A431 cell xenografted nu/nu BALB/c mouse empty caecum at 3.7 MBq after 60 mins; assay type: ADME, organism-based, A-431; settings: in vivo, 1 h
[26] = system: Colon; assay: Biodistribution in human A431 cell xenografted nu/nu BALB/c mouse full colon at 3.7 MBq after 60 mins; assay type: ADME, organism-based, A-431; settings: in vivo, 1 h
[27] = system: Colon; assay: Biodistribution in human A431 cell xenografted nu/nu BALB/c mouse empty colon at 3.7 MBq after 60 mins; assay type: ADME, organism-based, A-431; settings: in vivo, 1 h
[28] = system: Spleen; assay: Biodistribution in human A431 cell xenografted nu/nu BALB/c mouse spleen at 3.7 MBq after 60 mins; assay type: ADME, organism-based, A-431; settings: in vivo, 1 h
[29] = system: Kidney; assay: Biodistribution in human A431 cell xenografted nu/nu BALB/c mouse kidney at 3.7 MBq after 60 mins; assay type: ADME, organism-based, A-431; settings: in vivo, 1 h
[30] = Biodistribution in human A431 cell xenografted nu/nu BALB/c mouse urine at 3.7 MBq after 60 mins; assay type: ADME, organism-based, A-431; settings: in vivo, 1 h

Sequence of Epidermal growth factor receptor (P00533 whole entry): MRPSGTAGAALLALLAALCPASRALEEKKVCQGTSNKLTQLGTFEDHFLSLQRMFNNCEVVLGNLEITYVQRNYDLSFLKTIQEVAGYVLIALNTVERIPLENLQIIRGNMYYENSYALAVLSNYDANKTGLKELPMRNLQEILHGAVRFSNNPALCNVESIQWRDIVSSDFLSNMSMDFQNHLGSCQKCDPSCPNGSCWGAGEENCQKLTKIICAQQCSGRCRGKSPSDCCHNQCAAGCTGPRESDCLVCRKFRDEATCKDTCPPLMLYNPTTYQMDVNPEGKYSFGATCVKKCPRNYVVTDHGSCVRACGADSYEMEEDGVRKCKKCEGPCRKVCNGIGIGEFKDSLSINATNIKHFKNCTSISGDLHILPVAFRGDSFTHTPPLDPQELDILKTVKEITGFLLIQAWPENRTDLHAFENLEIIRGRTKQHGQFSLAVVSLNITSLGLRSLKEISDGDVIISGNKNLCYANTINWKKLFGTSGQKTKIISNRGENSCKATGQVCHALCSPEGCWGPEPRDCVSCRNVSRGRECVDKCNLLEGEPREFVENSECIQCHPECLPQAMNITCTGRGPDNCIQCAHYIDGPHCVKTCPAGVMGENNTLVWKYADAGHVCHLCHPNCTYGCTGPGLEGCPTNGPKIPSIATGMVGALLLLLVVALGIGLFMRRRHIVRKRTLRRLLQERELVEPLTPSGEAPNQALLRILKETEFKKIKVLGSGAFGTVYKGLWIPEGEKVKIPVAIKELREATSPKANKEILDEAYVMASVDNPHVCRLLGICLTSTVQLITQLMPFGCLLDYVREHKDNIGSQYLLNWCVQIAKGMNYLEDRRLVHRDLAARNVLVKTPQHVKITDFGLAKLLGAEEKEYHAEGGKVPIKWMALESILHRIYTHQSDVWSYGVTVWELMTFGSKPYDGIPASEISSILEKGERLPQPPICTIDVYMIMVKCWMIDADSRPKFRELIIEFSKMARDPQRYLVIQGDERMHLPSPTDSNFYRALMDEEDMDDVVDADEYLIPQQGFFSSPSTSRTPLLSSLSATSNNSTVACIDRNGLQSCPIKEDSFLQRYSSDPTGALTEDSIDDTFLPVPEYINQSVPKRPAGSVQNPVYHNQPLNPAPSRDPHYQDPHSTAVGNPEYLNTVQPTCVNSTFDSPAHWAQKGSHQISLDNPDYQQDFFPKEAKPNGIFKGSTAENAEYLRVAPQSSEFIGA

## Nc1cc2ncnc(Nc3cccc(Br)c3)c2cc1N
[1]
  IC50: > 1000 nM

## CCOc1cc2ncc(C#N)c(Nc3ccc(F)c(Cl)c3)c2cc1NC(=O)/C=C/CNCc1cn(CCF)nn1
[2]
  remaining at 2 min: 95%
[3]
  remaining at 0.5 h: 85.1%
[4]
  remaining at 1 h: 75.5%
[5]
  remaining at 2 min: 98.9%
[6]
  remaining at 0.5 h: 62.8%
[7]
  remaining at 1 h: 49.8%
[8]
  Drug uptake: 0.027 % ID/g
[9]
  Drug uptake: 0.022 % ID/g
[10]
  Drug uptake: 0.041 % ID/g
[11]
  Drug uptake: 0.082 % ID/g
[12]
  Drug uptake: 0.018 % ID/g
[13]
  Drug uptake: 0.031 % ID/g
[14]
  Drug uptake: 0.006 % ID/g
[15]
  Drug uptake: 0.138 % ID/g
[16]
  Drug uptake: 0.392 % ID/g
[17]
  Drug uptake: 8.561 % ID/g
[18]
  Drug uptake: 1.341 % ID/g
[19]
  Drug uptake: 0.215 % ID/g
[20]
  Drug uptake: 1.987 % ID/g
[21]
  Drug uptake: 1.453 % ID/g
[22]
  Drug uptake: 0.489 % ID/g
[23]
  Drug uptake: 0.344 % ID/g
[24]
  Drug uptake: 0.161 % ID/g
[25]
  Drug uptake: 0.068 % ID/g
[26]
  Drug uptake: 0.236 % ID/g
[27]
  Drug uptake: 0.197 % ID/g
[28]
  Drug uptake: 0.211 % ID/g
[29]
  Drug uptake: 0.711 % ID/g
[30]
  Drug uptake: 0.151 % ID/g
